Assay results from ChEMBL document CHEMBL4393705, “New chalcone-sulfonamide hybrids exhibiting anticancer and antituberculosis activity” (Eur J Med Chem, 2019).
In brackets after ≈: the same amount, converted by molar mass.

What was measured:
NIH3T3 = assay: Cytotoxicity against mouse 3T3 cells assessed as cell viability measured after 48 hrs by MTT assay; assay type: cell-based; details: nih3t3, 48 h
Procedure, shortened: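 3T3 fibroblasts in DMEM with 10% FBS and penicillin-streptomycin, seeded at 10^4 cells/well 24 h prior. Exposed 48 h to two-fold serial dilutions from a 100 mg/mL DMSO stock. MTT (5 mg/mL in PBS) added for 1.5 h, formazan dissolved in DMSO, read at 530 nm. Duplicate runs on different days. Value interpolated between DMSO (100%) and cycloheximide (0%) controls.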

Staphylococcus aureus = assay: Antibacterial activity against Staphylococcus aureus measured every 120 mins for 36 hrs by LB broth two-fold serial dilution method; assay type: functional
Procedure, shortened: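 Panel of 12 laboratory and clinical S. aureus strains with varied drug-susceptibility patterns. Compounds were two-fold serially diluted in LB broth from a maximum of 32 mg/L. Growth was followed by OD600 every 120 min for 36 h. Vancomycin was the positive control, and runs were in duplicate.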

K562 = assay: Anticancer activity against human K562 cells assessed as tumour cell growth at 10 uM after 48 hrs by SRB assay relative to control; assay type: functional
Procedure, shortened: (§1)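 NCI 60-line primary screen at a single 10 μM dose in RPMI-1640 with 5% FBS and 2 mM L-glutamine. Cells were preincubated 24 h at 37 °C in 5% CO₂, with time-zero plates fixed with TCA. Compounds (DMSO, diluted in gentamicin medium) were incubated 48 h, then cells TCA-fixed and stained with 0.4% SRB (A515). Growth percent was derived from time-zero, control and treated absorbances.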

[1] = system: Mycolicibacterium smegmatis; assay: Antibacterial activity against Mycobacterium smegmatis MC2 155 measured after 48 hrs by agar dilution SPOTi assay; assay type: functional; details: MC2 155, 48 h
Procedure, shortened: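 SPOTi agar dilution on Middlebrook 7H10 without OADC. Cells were passaged in Middlebrook 7H9 and then spotted. Compounds were tested at 100, 50, 20, 10 and 5 mg/L, with kanamycin as positive control. Plates were incubated 48 h at 37°C. MIC was taken as the lowest concentration with no visible growth.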

SR = assay: Anticancer activity against human SR cells assessed as tumour cell growth at 10 uM after 48 hrs by SRB assay relative to control; assay type: functional; procedure, shortened: as §1
[2] = system: Mycobacterium tuberculosis; assay: Antitubercular activity against Mycobacterium tuberculosis H37Rv ATCC27294 measured after 2-3 weeks by agar dilution SPOTi assay; assay type: functional; details: H37Rv ATCC 27294
Procedure, shortened: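 Agar dilution SPOTi on Middlebrook 7H10 with 0.5% glycerol and 10% OADC. Final compound levels 50, 20, 10, 5, 2 mg/L, added from DMSO dilutions. 2 µL of a 10^6 CFU/mL inoculum from a 4-week Löwenstein-Jensen culture spotted per well, incubated 2-3 weeks at 37°C. MIC is the lowest concentration with no visible growth. Repeated on a separate day; isoniazid was the reference.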

[3] = Selectivity index, ratio of LC50 for mouse 3T3 cells to MIC for Mycobacterium tuberculosis H37Rv ATCC27294; assay type: toxicity; details: read-out: Selectivity Index
HCT-116 = assay: Anticancer activity against human HCT116 cells assessed as tumour cell growth at 10 uM after 48 hrs by SRB assay relative to control; assay type: functional; procedure, shortened: as §1
M14 = assay: Anticancer activity against human M14 cells assessed as tumour cell growth at 10 uM after 48 hrs by SRB assay relative to control; assay type: functional; procedure, shortened: as §1
HL-60 = assay: Anticancer activity against human HL60 cells assessed as tumour cell growth at 10 uM after 48 hrs by SRB assay relative to control; assay type: functional; procedure, shortened: as §1

Row | SMILES | LC50 (NIH3T3) [µM] | MIC (Staphylococcus aureus) [µM] | Activity (K562) [%] | MIC [1] [µM] | Activity (SR) [%] | MIC [2] [µM] | selectivity ratio [3] | Activity (HCT-116) [%] | Activity (M14) [%] | Activity (HL-60) [%]
1 | COc1ccc(/C=C/C(=O)c2ccc(OC)c(S(N)(=O)=O)c2)cc1 | 96 | > 57 | 38.78 | > 175 | 28.1 | > 144 | – | – | – | –
2 | COc1ccc(C(=O)/C=C/c2ccccc2)cc1S(=O)(=O)Nc1c(N)nc(SC)[nH]c1=O | 17 | > 57 | 35.63 | > 175 | – | 42 (≈ 19.8 µg/mL) | 0.4 | 35.18 | – | –
3 | COc1ccc(C(=O)/C=C/c2cc(OC)c(OC)c(OC)c2)cc1S(=O)(=O)Nc1c(N)nc(SC)[nH]c1=O | 2.1 | > 57 | – | > 175 | – | > 89 | – | – | – | –
4 | COc1ccc(C(=O)/C=C/c2ccc3c(c2)OCO3)cc1S(N)(=O)=O | 132 | > 57 | 44.59 | > 175 | – | > 138 | – | 19.22 | – | –
5 | COc1ccc(C(=O)/C=C/c2ccc3c(c2)OCO3)cc1S(=O)(=O)Nc1c(N)nc(SC)[nH]c1=O | 7.1 | > 57 | 53.79 | > 175 | – | > 97 | – | 18.36 | – | –
6 | COc1ccc(C(C)=O)cc1S(=O)(=O)Nc1c(N)nc(SC)[nH]c1=O | > 1600 | > 57 | – | > 175 | – | > 130 | – | – | 94.85 | –
7 | COc1ccc(C(=O)/C=C/c2ccc(C)cc2)cc1S(=O)(=O)Nc1c(N)nc(SC)[nH]c1=O | 7.2 | > 57 | 38.79 | > 175 | – | 41 (≈ 19.9 µg/mL) | 0.18 | 10.78 | – | –
8 | COc1ccc(C(=O)/C=C/c2ccccc2)cc1S(N)(=O)=O | 7.7 | > 57 | 7.9 | > 175 | – | 16 (≈ 5.08 µg/mL) | 0.48 | – | – | –
9 | COc1ccc(C(=O)/C=C/c2cc(OC)c(OC)c(OC)c2)cc1S(N)(=O)=O | 2.4 | > 57 | – | > 175 | – | > 123 | – | – | – | –
10 | COc1ccc(/C=C/C(=O)c2ccc(OC)c(S(=O)(=O)Nc3c(N)nc(SC)[nH]c3=O)c2)cc1 | 6.5 | > 57 | 54.26 | > 175 | – | > 100 | – | 24.01 | – | –
11 | COc1ccc(C(=O)/C=C/c2ccc(C)cc2)cc1S(N)(=O)=O | 4.3 | > 57 | 3.04 | > 175 | – | 30 (≈ 9.94 µg/mL) | 0.14 | – | – | –
12 | COc1ccc(C(C)=O)cc1S(N)(=O)=O | > 2700 | > 57 | – | > 175 | – | > 218 | – | – | – | 74.74
13 | C[C@@H]1C[C@@H]([C@H](O)CC2CC(=O)NC(=O)C2)C(=O)[C@@H](C)C1 [CYCLOHEXIMIDE] | < 2.2 | – | – | – | – | – | – | – | – | –
14 | NNC(=O)c1ccncc1 [ISONIAZID] | – | – | – | – | – | 0.36 (≈ 0.0494 µg/mL) | – | – | – | –
